Screening data: PubChem BioAssay, several laboratories
This is a sample that favours compounds with a hit; in the whole collection about 6.4% have one here.
HIV Rev-RRE inh: HIV-1 Rev-RRE binding inhibitors, primary screen, biochemical, FRET, protein-RNA interaction; P05866; Rev peptide-RRE RNA binding; inhibition, % at 8 µM; 0.79% of 97,000 active;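 active means inhibition above the screen-wide mean plus 3 SD, cut at about 35% in these data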;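 further: 0% = median DMSO wells and 100% = median Neomycin B control wells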
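Probe or stimulus: fluorescein-Rev peptide as binding partner; assay system: Cy5-tagged RRE RNA duplex with fluorescein-tagged Rev peptide; timing: 5 min compound–RNA preincubation, then 15 min with peptide, 25 °C; medium: HEPES pH 7.5 buffer with KCl, MgCl2, NaCl and EDTA; signal: fluorescein-to-Cy5 FRET, 480 nm excitation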
Plk1 PBD FP: Plk1 polo box domain binding inhibitors, primary screen, biochemical, fluorescence polarization | Plk1 PBD phosphopeptide binding | inhibition, %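 (tested at about 20 µM)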 | 0.13% of 97,000 active | AID 693, 2007; in the data active means inhibition above about 34%, passing the limit was not always enough
PostGolgi ctrl: growth inhibition of yeast control strain, primary screen, counter-screen for post-Golgi transport modulator project; efflux-deficient yeast background strain, growth absorbance A615, 16 h; inhibition, % at 10 µM; 5% of 98,000 active; AID 738, 2007
PostGolgi yeast: phenotypic screen on post-Golgi transport, primary screen; post-Golgi transport phenotypic cell assay; 0.9% of 98,000 active; inhibition, % at 10 µM; AID 739, 2007;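 further: yeast cells grown in 1536-well plates; yeast grown about 18 h at 30C before absorbance read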
EphB4 ephrin blk: EphB4-ephrin-B2 interaction antagonists, primary screen, biochemical, TNYL-RAW peptide probe, fluorescence polarization; inhibition, % at 7 µM; EphB4 LBD / TNYL-RAW-Alexa532 peptide; 0.15% of 97,000 active; Ephrin type-B receptor 4 (Homo sapiens), P54760;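 active means inhibition above the screen-wide mean inhibition plus 3 SD, cut at about 15% in these data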;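 further: 0% = DMSO wells and 100% = excess unlabeled TNYL-RAW peptide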
PLK1 kinase inh: human PLK1 kinase inhibitors, primary screen, biochemical, TR-FRET | inhibition, % at 10 µM | Serine/threonine-protein kinase PLK1 (Homo sapiens), P53350 | AID 619, 2007 | 0.53% of 97,000 active | recombinant PLK1 kinase, TR-FRET peptide phosphorylation;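 active means inhibition of 50% or more in the single-concentration screen; inactive means inhibition below 50%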;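 further: 0% = DMSO max control and 100% = H-89 dihydrochloride min control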
Active calls of the source: *; nt = no result given. Unless noted, no stated cut-off is given here; in the data, active means inhibition above about 30%; inactive means the rest.

SMILES	HIV Rev-RRE inh	Plk1 PBD FP	PostGolgi ctrl	PostGolgi yeast	EphB4 ephrin blk	PLK1 kinase inh
Cc1nc(N[C@@H](Cc2ccccc2)C(=O)O)c2oc3ccccc3c2n1	2	-1	27	-2	5	-5
CCOC(=O)N1CCN(CC(O)COc2ccccc2C(C)CC)CC1 (centres undefined)	4	-7	26	50*	5	-13
Cc1cccc2c(=O)c(C(=O)NCCCN3CCOCC3)c[nH]c12	5	-16	nt	nt	-5	-8
Cc1nonc1OC(C)CNc1ccc([N+](=O)[O-])cc1 (centres undefined)	2	-8	35*	-1	4	-8
Cc1cc(NC(=O)CSc2nc3ccc(Cl)cc3[nH]2)no1	1	10	14	4	1	50*
CCOC(=O)C1=C(N)N2C(=O)CSC2=C(C(=O)OC)C1	16	12	-2	-26	-6	7
CCOc1ccccc1-n1c(SCC(=O)N(CC)CC)nnc1-c1ccccn1	6	15	40*	-1	4	-13
CCNC(=O)COC(=O)c1cc(-c2ccc(OC)cc2)nc2ccccc12	12	2	21	2	11	-10
CCC(C)C(NS(=O)(=O)c1ccc(C)cc1)C(=O)Oc1ccc2c3c(c(=O)oc2c1)CCC3 (centres undefined)	2	-15	33*	5	-2	-16
COc1ccc(NC(=O)C2CCCN(S(=O)(=O)c3ccc4c(c3)oc(=O)n4C)C2)c(OC)c1 (centres undefined)	8	12	14	-6	-1	3
O=C(CSc1ncn(-c2ccccc2)n1)Nc1nc2ccccc2s1	11	-22	25	3	-2	-4
COc1cc(SC#N)ccc1N=Cc1c(C)[nH]n(-c2ccc(Cl)cc2)c1=O	12	-7	32*	10	-1	-9
Clc1ccc(CSc2nnc(CNc3cccc(Cl)c3)o2)cc1	19	-3	45*	16	4	4
c1ccc(OCCCCn2cnc3ccccc32)cc1	5	-7	9	0	-5	0
Cc1ccccc1N(CC(=O)N/N=C/c1ccc(F)cc1)C(=O)c1ccccc1	5	-10	16	8	1	-16
Cc1ccc2[nH]c(=O)c(CN(CC3CCCO3)S(=O)(=O)c3c(C)ccc4nsnc34)cc2c1 (centres undefined)	8	22	32*	1	0	-7
CCn1c(Sc2ccc(N)cc2Cl)nc2ccccc21	4	-2	46*	3	2	-5
CCOc1ccc(N(CC(=O)Nc2cccc(OC)c2)S(=O)(=O)c2c(C)noc2C)cc1	14	-9	9	0	1	-12
COc1ccc(N2CCN(Cc3cc(=O)oc4ccc(C)cc34)CC2)cc1	5	-12	11	-2	-11	0
Cc1oc(-c2ccccc2)cc1C(=O)Nc1ccc(N(C)C)cc1	-5	-9	-7	-6	-6	-11
CCC(C)(C)n1nnnc1CN1CCN(c2nc3cc(OC)ccc3cc2C#N)CC1	4	-17	11	-1	-4	-3
CC1CCCCN1c1nc(-c2ccncc2)nc2ccccc12 (centres undefined)	18	7	73*	17	-3	13
Cc1cc(C)n(-c2nc3ccccc3nc2N2CCCC2)n1	3	-8	9	-4	3	-10
Cn1c(CNc2ccc(Cl)cc2)nnc1SCc1ccccc1	5	-16	96*	105*	-7	-13
CC(C)c1nc(SCC(=O)Nc2nc3c(s2)CCCC3)c2ccccc2n1	10	10	39*	22	0	-2
SMILES	HIV Rev-RRE inh	Plk1 PBD FP	PostGolgi ctrl	PostGolgi yeast	EphB4 ephrin blk	PLK1 kinase inh
COc1ccc(-c2nc(CS(=O)CC(=O)NCc3ccc(Cl)cc3)c(C)o2)cc1 (centres undefined)	9	-1	4	8	-4	70*
OC(c1cccc(OCc2ccccc2)c1)c1nnc(-c2ccccc2)o1 (centres undefined)	6	-9	56*	-1	-4	-11
O=C(Nc1nnc(-c2cccs2)o1)c1cccc(F)c1	2	-7	nt	nt	-7	-25
Cn1c2ccccc2c2cc(C(=O)NNS(=O)(=O)c3ccc(F)cc3)sc21	18	-1	55*	15	-2	-14
CCOc1cc(NC(=O)CC(C)C)c(OCC)cc1NC(=O)CCn1nnc2ccccc21	2	-9	2	-4	-1	-12
CCOc1c(OC(C)=O)ccc(/C=C/c2ccc3cccc(OC(C)=O)c3n2)c1[N+](=O)[O-]	8	-9	7	9	11	-2
